Source: ChEMBL document CHEMBL1147976 (Eur J Med Chem, 2007)

Key:
[1] = test system: Leishmania infantum; experiment: Antipromastigote activity against Leishmania infantum; assay type: functional, organism-based
Summary of the method: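 L. infantum MHOM/FR/78/LEM75 late log-phase promastigotes in phenol-red-free RPMI with 12% foetal calf serum and 10% Alamar Blue. Concentration range added to duplicate cultures, final DMSO below 5%. Incubated 48 h at 25 C. Alamar Blue reduction read by absorbance at 570 and 630 nm. IC50 = concentration giving 50% reduction of Alamar Blue versus control.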

[2] = test system: THP-1; experiment: Cytotoxicity against human THP1 cells; assay type: cell-based
Summary of the method: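 Late log-phase human monocytes in RPMI with 10% Alamar Blue and 10% foetal calf serum. Concentration range in duplicate cultures, final DMSO below 5%. Incubated 72 h at 37 C, 5% CO2. Alamar Blue reduction measured as absorbance at 570 and 630 nm. IC50 based on reduction relative to control culture.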

[3] = Binding affinity to DNA by DNA-methyl green bioassay; parameters: species or system Homo sapiens
Summary of the method: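 Absorbance at 630 nm read at start and after 24 h dark at room temperature. Readings corrected for initial value, normalized to untreated complex. IC50 = 50% drop in DNA-related absorbance.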

[4] = Toxicity in human macrophages; assay type: cell-based; conditions: macrophage
[5] = test system: Leishmania infantum; experiment: Antiamastigote activity against Leishmania infantum; assay type: functional, organism-based

| IC50 [1] | IC50 [3] | IC50 [5] | SMILES | IC50 [2] | Activity [4] |
| --- | --- | --- | --- | --- | --- |
| 90.8 µM | 59.1 µM | – | CC(=O)Nc1ccc2cc3ccc(N)cc3nc2c1 | 4.7 µM | Toxic |
| 46.7 µM | 102 µM | 12.8 µM | CCCC(=O)Nc1ccc2cc3ccc(NC(=O)CCC)cc3nc2c1 | 18.9 µM | – |
| 16.1 µM | > 250 µM | 0.8 µM | COc1ccc(C(=O)Nc2ccc3cc4ccc(NC(=O)c5ccc(OC)c(OC)c5)cc4nc3c2)cc1OC | 26.8 µM | – |
| 11.5 µM | > 250 µM | 2.9 µM | CC(=O)Nc1ccc2cc3ccc(NC(=O)c4ccc(Cl)cc4)cc3nc2c1 | 1.9 µM | – |
| 86.9 µM | > 250 µM | – | COc1ccc(C(=O)Nc2ccc3cc4ccc(NC(C)=O)cc4nc3c2)cc1 | 1.76 µM | Toxic |
| 4.31 µM | > 250 µM | 1.1 µM | O=C(Nc1ccc2cc3ccc(NC(=O)c4ccccc4)cc3nc2c1)c1ccccc1 | 110 µM | – |
| 203 µM | > 250 µM | 1.3 µM | COc1ccc(C(=O)Nc2ccc3cc4ccc(NC(C)=O)cc4nc3c2)cc1OC | 2.1 µM | – |
| 342 µM | > 250 µM | 4.5 µM | CC(=O)Nc1ccc2cc3ccc(NC(C)=O)cc3nc2c1 | 738 µM | – |
| 0.11 µM | > 250 µM | 0.2 µM | O=C(Nc1ccc2cc3ccc(NC(=O)c4ccc(Cl)cc4)cc3nc2c1)c1ccc(Cl)cc1 | 2.49 µM | – |
| 1.7 µM | > 250 µM | 0.03 µM | O=C(Nc1ccc2cc3ccc(NC(=O)c4ccc(F)cc4)cc3nc2c1)c1ccc(F)cc1 | 0.77 µM | – |
| 4.8 µM | > 250 µM | 1.1 µM | COc1ccc(C(=O)Nc2ccc3cc4ccc(NC(=O)c5ccc(OC)cc5)cc4nc3c2)cc1 | 13.4 µM | – |
| 186 µM | > 250 µM | – | CC(=O)Nc1ccc2cc3ccc(NC(=O)c4ccccc4)cc3nc2c1 | 5.4 µM | Toxic |
| 133 µM | > 250 µM | 0.67 µM | CC(=O)Nc1ccc2cc3ccc(NC(=O)c4ccc(F)cc4)cc3nc2c1 | 1.1 µM | – |
| 160 µM | 171 µM | 7.7 µM | CCC(=O)Nc1ccc2cc3ccc(NC(=O)CC)cc3nc2c1 | 23.2 µM | – |
| 0.38 µM | – | 0.14 µM | C[C@@H]1[C@H](O)[C@@H](C)/C=C/C=C/C=C/C=C/C=C/C=C/C=C/[C@H](O[C@@H]2O[C@H](C)[C@@H](O)[C@H](N)[C@@H]2O)C[C@@H]2O[C@](O)(C[C@@H](O)C[C@@H](O)[C@H](O)CC[C@@H](O)C[C@@H](O)CC(=O)O[C@H]1C)C[C@H](O)[C@H]2C(=O)O [AMPHOTERICIN B] | 154 µM | – |
| – | 1.38 µM | – | COc1cccc2c1C(=O)c1c(O)c3c(c(O)c1C2=O)C[C@@](O)(C(=O)CO)C[C@@H]3O[C@H]1C[C@H](N)[C@H](O)[C@H](C)O1 [DOXORUBICIN] | – | – |
| 1.3 µM | > 250 µM | 0.12 µM | Nc1ccc2cc3ccc(N)cc3nc2c1 [PROFLAVINE] | 2.21 µM | – |
